Experimental data published in ChEMBL document CHEMBL1143088, “Non-acidic pyrazole EP1 receptor antagonists with in vivo analgesic efficacy” (Bioorg Med Chem Lett, 2008).
pIC50, pKi: −log10 of the molar value.

Legend:
Blood [1] = experiment: Drug uptake in FCA-induced hypersensitivity rat blood at 10 mg/kg, po administered with DMSO as vehicle; type: ADME, organism-based; design: dose 10 mg/kg, route oral; conditions: in vivo, read-out: Drug uptake
Method in brief: (§1)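 CFA inflammatory pain rats dosed orally at 1, 3, 10 and 30 mg/kg in 2% DMSO and 20% Kleptose water; weight-bearing readout and blood/brain samples taken 1 h post-dose. Blood levels mean of seven rats; brain levels mean of two or three rats; Br:Bl average of three rats.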

[2] = Ratio of drug level in brain to blood in FCA-induced hypersensitivity rat at 1 mg/kg, po administered with DMSO as vehicle; type: ADME, organism-based; design: dose 1 mg/kg, route oral; method in brief: as §1
[3] = molecular target: T1, Prostaglandin E2 receptor EP1 subtype (Homo sapiens, UniProt P34995); experiment: Antagonist activity at PGE2-EP1 receptor assessed as PGE2-induced intracellular calcium mobilization; type: functional, cell-based
T1 sequence (P34995 whole entry): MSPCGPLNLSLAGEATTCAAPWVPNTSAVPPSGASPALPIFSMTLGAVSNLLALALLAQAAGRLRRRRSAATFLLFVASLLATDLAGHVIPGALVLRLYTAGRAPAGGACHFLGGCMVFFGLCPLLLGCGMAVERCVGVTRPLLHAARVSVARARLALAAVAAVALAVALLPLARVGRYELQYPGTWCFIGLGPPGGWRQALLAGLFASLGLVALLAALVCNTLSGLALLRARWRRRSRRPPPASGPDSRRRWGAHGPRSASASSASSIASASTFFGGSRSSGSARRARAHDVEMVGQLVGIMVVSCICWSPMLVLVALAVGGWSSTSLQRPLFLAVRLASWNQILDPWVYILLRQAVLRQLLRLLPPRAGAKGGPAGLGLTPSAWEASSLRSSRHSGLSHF

[4] = Ratio of drug level in brain to blood in FCA-induced hypersensitivity rat at 3 mg/kg, po administered with DMSO as vehicle; type: ADME, organism-based; design: dose 3 mg/kg, route oral; method in brief: as §1
Blood [5] = experiment: Drug uptake in FCA-induced hypersensitivity rat blood at 1 mg/kg, po administered with DMSO as vehicle; type: ADME, organism-based; design: dose 1 mg/kg, route oral; conditions: in vivo, read-out: Drug uptake; method in brief: as §1
Brain [6] = experiment: Drug uptake in FCA-induced hypersensitivity rat brain at 3 mg/kg, po administered with DMSO as vehicle; type: ADME, organism-based; design: dose 3 mg/kg, route oral; conditions: in vivo, read-out: Drug uptake; method in brief: as §1
Blood [7] = experiment: Drug uptake in FCA-induced hypersensitivity rat blood at 3 mg/kg, po administered with DMSO as vehicle; type: ADME, organism-based; design: dose 3 mg/kg, route oral; conditions: in vivo, read-out: Drug uptake; method in brief: as §1
[8] = Ratio of drug level in brain to blood in Sprague-Dawley rat at […], iv; type: ADME, organism-based; design: route intravenous
Method in brief: (§2)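 Male Sprague–Dawley rat given iv infusion over 18 h at 5 mL/kg/h (0.518 mg/kg/h) in 0.9% saline with 2% DMSO, 20% Kleptose. Serial blood samples every 15 min over last hour to confirm steady state; after 18 h blood taken, rat culled, brain homogenized; blood and brain analysed by LC/MS/MS.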

[9] = Volume of distribution at steady state in rat at 10 mL/h/kg, iv; type: ADME, organism-based; conditions: in vivo, read-out: Vdss
Method in brief: (§3)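 Male rats (n = 1 per compound) dosed iv at 10 mL/h/kg over 1 h via femoral vein cannula, target 1 mg free compound/kg, formulated at 0.1 mg/mL in 0.9% saline with 2% DMSO and 10–20% Kleptose (some with a molar equivalent NaOH), filtered before dosing.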

Brain [10] = experiment: Drug uptake in FCA-induced hypersensitivity rat brain at 30 mg/kg, po administered with DMSO as vehicle; type: ADME, organism-based; design: dose 30 mg/kg, route oral; conditions: in vivo, read-out: Drug uptake; method in brief: as §1
Rattus norvegicus = experiment: Reversal of FCA-induced hypersensitivity in orally dosed rat assessed as reduction in weight bearing administered with DMSO as vehicle; type: functional; conditions: po
Method in brief: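 The CFA inflammatory pain model used rats dosed orally at 1, 3, 10 and 30 mg/kg in 2% DMSO and 20% Kleptose in water. Weight bearing was the efficacy readout at 1 h post-dose. Blood (seven rats) and brain (two to three rats) were sampled at that time. ED50 was given in mg/kg.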

Brain [11] = experiment: Drug uptake in FCA-induced hypersensitivity rat brain at 1 mg/kg, po administered with DMSO as vehicle; type: ADME, organism-based; design: dose 1 mg/kg, route oral; conditions: in vivo, read-out: Drug uptake; method in brief: as §1
[12] = Drug level in Sprague-Dawley rat blood at steady state at […], iv after 18 hrs; type: ADME, organism-based; design: route intravenous; conditions: whole blood, read-out: Drug uptake; method in brief: as §2
[13] = Clearance at steady state in Sprague-Dawley rat blood at […], iv after 18 hrs; type: ADME, organism-based; design: route intravenous; conditions: whole blood; method in brief: as §2
[14] = molecular target: T1, Prostaglandin E2 receptor EP1 subtype; experiment: Antagonist activity at PGE2-EP1 receptor assessed as PGE2-induced response by schild analysis; type: functional; conditions: read-out: pA2 (converted)
Cytochrome P450 2C9 = Cytochrome P450 2C9 (Homo sapiens, UniProt P11712); experiment: Inhibition of CYP2C9; type: ADME
Chain of Cytochrome P450 2C9 (P11712 whole entry): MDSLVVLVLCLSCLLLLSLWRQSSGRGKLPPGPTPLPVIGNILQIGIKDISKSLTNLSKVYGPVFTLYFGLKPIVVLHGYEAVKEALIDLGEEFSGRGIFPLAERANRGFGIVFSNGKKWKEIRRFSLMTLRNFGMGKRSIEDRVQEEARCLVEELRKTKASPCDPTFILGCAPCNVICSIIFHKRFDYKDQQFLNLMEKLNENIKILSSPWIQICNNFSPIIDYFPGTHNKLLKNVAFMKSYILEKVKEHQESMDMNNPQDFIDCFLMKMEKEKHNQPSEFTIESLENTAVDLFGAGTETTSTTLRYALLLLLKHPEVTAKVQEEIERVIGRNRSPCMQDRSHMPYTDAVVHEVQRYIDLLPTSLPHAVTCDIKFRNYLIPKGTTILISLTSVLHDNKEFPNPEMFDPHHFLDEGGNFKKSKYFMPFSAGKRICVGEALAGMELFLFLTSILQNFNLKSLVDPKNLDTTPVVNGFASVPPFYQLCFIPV

Cytochrome P450 1A2 = molecular target: T2, Cytochrome P450 1A2 (Homo sapiens, UniProt P05177); experiment: Inhibition of CYP1A2; type: ADME
T2 sequence (P05177 whole entry): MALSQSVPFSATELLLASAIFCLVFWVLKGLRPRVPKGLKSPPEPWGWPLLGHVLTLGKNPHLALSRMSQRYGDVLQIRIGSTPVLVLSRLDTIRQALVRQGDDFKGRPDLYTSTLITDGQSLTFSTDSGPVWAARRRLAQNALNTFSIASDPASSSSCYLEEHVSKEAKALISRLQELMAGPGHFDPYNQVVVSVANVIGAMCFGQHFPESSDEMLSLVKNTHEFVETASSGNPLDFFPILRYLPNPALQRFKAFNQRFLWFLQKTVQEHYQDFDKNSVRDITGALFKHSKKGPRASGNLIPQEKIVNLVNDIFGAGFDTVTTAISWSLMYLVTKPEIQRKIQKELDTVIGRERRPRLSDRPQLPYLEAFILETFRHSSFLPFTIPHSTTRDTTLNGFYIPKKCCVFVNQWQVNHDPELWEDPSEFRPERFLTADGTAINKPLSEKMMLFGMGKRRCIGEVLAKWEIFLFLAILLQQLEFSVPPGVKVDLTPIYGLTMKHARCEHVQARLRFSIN

Brain [15] = experiment: Drug uptake in FCA-induced hypersensitivity rat brain at 10 mg/kg, po administered with DMSO as vehicle; type: ADME, organism-based; design: dose 10 mg/kg, route oral; conditions: in vivo, read-out: Drug uptake; method in brief: as §1
[16] = Ratio of drug level in brain to blood in FCA-induced hypersensitivity rat at 10 mg/kg, po administered with DMSO as vehicle; type: ADME, organism-based; design: dose 10 mg/kg, route oral; method in brief: as §1
Cytochrome P450 3A4 = Cytochrome P450 3A4 (Homo sapiens, UniProt P08684); experiment: Inhibition of CYP3A4; type: ADME
Chain of Cytochrome P450 3A4 (P08684 whole entry): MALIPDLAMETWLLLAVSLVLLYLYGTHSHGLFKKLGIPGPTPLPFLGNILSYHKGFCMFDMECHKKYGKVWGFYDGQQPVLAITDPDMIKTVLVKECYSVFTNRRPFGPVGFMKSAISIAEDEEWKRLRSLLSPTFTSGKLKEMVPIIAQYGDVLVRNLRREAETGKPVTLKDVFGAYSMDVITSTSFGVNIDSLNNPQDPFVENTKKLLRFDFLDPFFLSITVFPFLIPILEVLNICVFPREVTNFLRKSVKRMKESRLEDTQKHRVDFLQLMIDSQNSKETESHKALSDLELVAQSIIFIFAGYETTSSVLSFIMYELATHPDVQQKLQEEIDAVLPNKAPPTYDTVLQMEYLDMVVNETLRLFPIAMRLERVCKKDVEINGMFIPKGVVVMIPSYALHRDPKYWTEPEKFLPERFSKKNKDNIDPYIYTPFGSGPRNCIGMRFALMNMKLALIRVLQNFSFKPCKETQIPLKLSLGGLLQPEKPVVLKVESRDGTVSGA

[17] = molecular target: T3, Prostaglandin E2 receptor EP3 subtype (Homo sapiens, UniProt P43115); experiment: Antagonist activity at PGE2-EP3 receptor assessed as PGE2-induced intracellular calcium mobilization; type: functional, cell-based
T3 sequence (P43115 whole entry): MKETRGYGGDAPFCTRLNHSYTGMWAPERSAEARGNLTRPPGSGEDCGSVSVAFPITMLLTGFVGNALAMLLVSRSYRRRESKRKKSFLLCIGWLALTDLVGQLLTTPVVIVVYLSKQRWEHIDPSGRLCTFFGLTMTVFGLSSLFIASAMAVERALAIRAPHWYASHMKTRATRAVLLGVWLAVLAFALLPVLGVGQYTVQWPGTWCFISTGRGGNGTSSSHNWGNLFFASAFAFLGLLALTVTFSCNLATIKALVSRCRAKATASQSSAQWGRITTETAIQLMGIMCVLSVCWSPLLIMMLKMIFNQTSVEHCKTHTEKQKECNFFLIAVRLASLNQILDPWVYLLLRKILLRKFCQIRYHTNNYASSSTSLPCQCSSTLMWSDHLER

Blood [18] = experiment: Drug uptake in FCA-induced hypersensitivity rat blood at 30 mg/kg, po administered with DMSO as vehicle; type: ADME, organism-based; design: dose 30 mg/kg, route oral; conditions: in vivo, read-out: Drug uptake; method in brief: as §1
[19] = Half life in rat at 10 mL/h/kg, iv; type: ADME, organism-based; conditions: in vivo; method in brief: as §3
Cytochrome P450 2C19 = Cytochrome P450 2C19 (Homo sapiens, UniProt P33261); experiment: Inhibition of CYP2C19; type: ADME
Chain of Cytochrome P450 2C19 (P33261 whole entry): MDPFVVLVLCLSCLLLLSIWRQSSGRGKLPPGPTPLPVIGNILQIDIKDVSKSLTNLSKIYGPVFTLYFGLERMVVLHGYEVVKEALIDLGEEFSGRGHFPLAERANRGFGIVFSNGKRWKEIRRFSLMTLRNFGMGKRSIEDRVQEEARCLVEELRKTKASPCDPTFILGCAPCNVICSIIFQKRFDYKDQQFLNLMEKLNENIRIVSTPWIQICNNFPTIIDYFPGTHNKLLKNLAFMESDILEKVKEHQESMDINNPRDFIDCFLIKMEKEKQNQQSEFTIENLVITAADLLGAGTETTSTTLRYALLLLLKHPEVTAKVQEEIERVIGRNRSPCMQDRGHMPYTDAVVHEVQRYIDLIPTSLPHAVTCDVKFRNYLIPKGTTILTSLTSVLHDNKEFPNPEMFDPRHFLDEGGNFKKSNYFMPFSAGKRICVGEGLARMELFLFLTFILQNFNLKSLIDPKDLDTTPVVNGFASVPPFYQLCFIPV

[20] = Drug level in Sprague-Dawley rat brain at steady state at […], iv after 18 hrs; type: ADME, organism-based; design: route intravenous; conditions: read-out: Drug uptake; method in brief: as §2
[21] = molecular target: T1, Prostaglandin E2 receptor EP1 subtype; experiment: Displacement of [3H]PGE2 from human PGE2-EP1 receptor expressed in CHO-K1 cells; type: cell-based
[22] = Clearance in blood in rat at 10 mL/h/kg, iv; type: ADME, organism-based; conditions: whole blood; method in brief: as §3
[23] = Ratio of drug level in brain to blood in FCA-induced hypersensitivity rat at 30 mg/kg, po administered with DMSO as vehicle; type: ADME, organism-based; design: dose 30 mg/kg, route oral; method in brief: as §1
[24] = Distribution coefficient, logD at pH 7.4; type: physicochemical; conditions: octanol/water
Method in brief: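 Distribution coefficient between n-octanol and water buffered to pH 7.4; log10 of ratio of equilibrium concentrations of all species.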

Cytochrome P450 2D6 = Cytochrome P450 2D6 (Homo sapiens, UniProt P10635); experiment: Inhibition of CYP2D6; type: ADME
Chain of Cytochrome P450 2D6 (P10635 whole entry): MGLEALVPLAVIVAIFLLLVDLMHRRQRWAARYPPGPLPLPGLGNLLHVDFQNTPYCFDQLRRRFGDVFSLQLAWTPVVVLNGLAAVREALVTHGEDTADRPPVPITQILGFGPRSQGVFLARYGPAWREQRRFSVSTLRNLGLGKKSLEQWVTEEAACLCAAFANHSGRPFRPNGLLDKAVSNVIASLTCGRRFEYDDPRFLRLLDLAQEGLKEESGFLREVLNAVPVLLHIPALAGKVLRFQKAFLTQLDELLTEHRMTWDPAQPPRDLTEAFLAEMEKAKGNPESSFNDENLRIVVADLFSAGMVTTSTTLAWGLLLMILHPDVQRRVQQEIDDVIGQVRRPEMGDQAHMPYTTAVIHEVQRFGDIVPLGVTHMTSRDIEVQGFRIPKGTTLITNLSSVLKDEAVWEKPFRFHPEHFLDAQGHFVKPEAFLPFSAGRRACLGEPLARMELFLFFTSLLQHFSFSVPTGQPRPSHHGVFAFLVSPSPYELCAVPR

Cc1cc(NC(=O)OC(C)(C)C)nn1Cc1cc(Cl)ccc1OCc1ccccc1
concentration (Blood [1]): 302 nM | Kp [2]: 2.66 | pKi [3]: 7.80 | Kp [4]: 2.66 | concentration (Blood [5]): 57 nM | concentration (Brain [6]): 473 nM | concentration (Blood [7]): 210 nM | Kp [8]: 3.44 | Vd [9]: 8.6 L/kg | concentration (Brain [10]): 836 nM | ED50 (Rattus norvegicus): 5.36 mg/kg | concentration (Brain [11]): 106 nM | concentration at 18 h [12]: 408 nM | clearance [13]: 54 mL/min/kg | Kb [14]: 0.0501 µM | pIC50 (Cytochrome P450 2C9): 4.80 | pIC50 (Cytochrome P450 1A2): < 4.00 | concentration (Brain [15]): 781 nM | Kp [16]: 2.26 | pIC50 (Cytochrome P450 3A4): < 4.00 | pKi [17]: < 5.00 | concentration (Blood [18]): 299 nM | half-life [19]: 3 h | pIC50 (Cytochrome P450 2C19): < 4.00 | concentration at 18 h [20]: 1400 nM | pIC50 [21]: 7.60 | clearance [22]: 42 mL/min/kg | Kp [23]: 2.73 | logD [24]: > 3.7 | pIC50 (Cytochrome P450 2D6): < 4.00
